Test system: A549 cells
Experiment: MTT cell viability, antiproliferative action on A549 cells
Type: cell-based
Settings: Homo sapiens, A549, 72 h, read-out: % cell viability
Method in brief: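 A549 cells in DMEM with 10% FBS and 1% penicillin-streptomycin (37 °C, 5% CO₂) were grown to 90% confluence, seeded at 2.5 × 10⁴ cells/mL in 96-well plates and left 24 h. Dosing solutions at 25, 50 and 100 µg/mL in PBS/0.2% DMSO were added in triplicate, followed by 72 h incubation. MTT (5 mg/mL) was added for 4 h, then acid-isopropanol overnight. A570/620 was read; viability was blank-corrected relative to untreated controls.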

SMILES: CC(=O)O[C@H]1C(=O)[C@@]2(C)[C@H]([C@H](OC(=O)c3ccccc3)[C@]3(O)C[C@H](OC(=O)[C@H](O)[C@@H](NC(=O)c4ccccc4)c4ccccc4)C(C)=C1C3(C)C)[C@]1(OC(C)=O)CO[C@@H]1C[C@@H]2O [PTX, paclitaxel]
- viability at 25 µg/mL: 31.2%
- viability at 50 µg/mL: 26.5%
- viability at 100 µg/mL: 20.2%

From publication PMC10785664 (ACS Omega, 2023)
